Experimental data published in ChEMBL document CHEMBL4007404, “Identification of High-Potency Human TLR8 and Dual TLR7/TLR8 Agonists in Pyrimidine-2,4-diamines” (J Med Chem, 2017).
Activity calls are given as the source filed them. The rule behind the calls is not given here.

Columns and labels:
[1] = biological target: T1, Toll-like receptor 7 (Homo sapiens) (UniProt Q9NYK1); assay: Agonist activity at human TLR7 expressed in HEK293 cells co-expressing secreted alkaline phosphatase assessed as induction of NF-kappaB/AP-1 promoter activity by measuring increase in secreted alkaline phosphatase level by spectrophotometric method; format: cell-based
T1 sequence (whole entry): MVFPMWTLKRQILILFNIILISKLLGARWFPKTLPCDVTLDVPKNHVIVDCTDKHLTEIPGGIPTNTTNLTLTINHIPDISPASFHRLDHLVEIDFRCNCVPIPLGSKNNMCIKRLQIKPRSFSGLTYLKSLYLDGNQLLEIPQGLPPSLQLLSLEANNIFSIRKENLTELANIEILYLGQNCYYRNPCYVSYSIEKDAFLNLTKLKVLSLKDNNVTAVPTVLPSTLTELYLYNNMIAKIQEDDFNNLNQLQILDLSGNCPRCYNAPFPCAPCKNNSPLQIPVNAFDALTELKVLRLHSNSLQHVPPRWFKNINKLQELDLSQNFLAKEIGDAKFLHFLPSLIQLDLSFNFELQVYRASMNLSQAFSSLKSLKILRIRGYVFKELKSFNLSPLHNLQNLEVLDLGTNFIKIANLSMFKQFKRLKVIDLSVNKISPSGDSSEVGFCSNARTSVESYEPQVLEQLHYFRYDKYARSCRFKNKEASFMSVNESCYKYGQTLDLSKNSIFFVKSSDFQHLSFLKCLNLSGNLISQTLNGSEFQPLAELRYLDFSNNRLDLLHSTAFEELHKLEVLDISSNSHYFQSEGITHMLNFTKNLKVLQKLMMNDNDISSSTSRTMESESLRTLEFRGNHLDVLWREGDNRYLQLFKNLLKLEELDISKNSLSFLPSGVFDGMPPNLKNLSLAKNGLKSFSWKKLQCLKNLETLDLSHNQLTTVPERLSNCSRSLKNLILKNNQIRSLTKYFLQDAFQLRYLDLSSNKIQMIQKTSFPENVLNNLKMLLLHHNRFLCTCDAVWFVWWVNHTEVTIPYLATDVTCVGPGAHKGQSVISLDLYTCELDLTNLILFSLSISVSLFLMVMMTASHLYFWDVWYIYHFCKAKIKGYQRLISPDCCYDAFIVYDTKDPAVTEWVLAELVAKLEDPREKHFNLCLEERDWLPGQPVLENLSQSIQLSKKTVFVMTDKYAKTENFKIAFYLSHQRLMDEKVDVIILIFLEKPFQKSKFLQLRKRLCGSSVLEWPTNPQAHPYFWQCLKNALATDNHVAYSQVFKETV
In short: (§1)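 HEK293 cells stably co-transfected with the relevant human TLR (2, 3, 4, 5, 7, 8 or 9) plus an NF-κB/AP-1-driven secreted alkaline phosphatase reporter, kept in selection medium. Cells at ~10⁵ cells/ml were exposed to graded concentrations of stimuli in 384-well format, liquid-handler assisted. Supernatant sAP was read at 620 nm with an alkaline phosphatase-specific chromogen.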

[2] = biological target: T2, Toll-like receptor 8 (Homo sapiens) (UniProt Q9NR97); assay: Agonist activity at human TLR8 expressed in HEK293 cells co-expressing secreted alkaline phosphatase assessed as induction of NF-kappaB/AP-1 promoter activity by measuring increase in secreted alkaline phosphatase level by spectrophotometric method; format: cell-based; in short: as §1
T2 sequence (whole entry): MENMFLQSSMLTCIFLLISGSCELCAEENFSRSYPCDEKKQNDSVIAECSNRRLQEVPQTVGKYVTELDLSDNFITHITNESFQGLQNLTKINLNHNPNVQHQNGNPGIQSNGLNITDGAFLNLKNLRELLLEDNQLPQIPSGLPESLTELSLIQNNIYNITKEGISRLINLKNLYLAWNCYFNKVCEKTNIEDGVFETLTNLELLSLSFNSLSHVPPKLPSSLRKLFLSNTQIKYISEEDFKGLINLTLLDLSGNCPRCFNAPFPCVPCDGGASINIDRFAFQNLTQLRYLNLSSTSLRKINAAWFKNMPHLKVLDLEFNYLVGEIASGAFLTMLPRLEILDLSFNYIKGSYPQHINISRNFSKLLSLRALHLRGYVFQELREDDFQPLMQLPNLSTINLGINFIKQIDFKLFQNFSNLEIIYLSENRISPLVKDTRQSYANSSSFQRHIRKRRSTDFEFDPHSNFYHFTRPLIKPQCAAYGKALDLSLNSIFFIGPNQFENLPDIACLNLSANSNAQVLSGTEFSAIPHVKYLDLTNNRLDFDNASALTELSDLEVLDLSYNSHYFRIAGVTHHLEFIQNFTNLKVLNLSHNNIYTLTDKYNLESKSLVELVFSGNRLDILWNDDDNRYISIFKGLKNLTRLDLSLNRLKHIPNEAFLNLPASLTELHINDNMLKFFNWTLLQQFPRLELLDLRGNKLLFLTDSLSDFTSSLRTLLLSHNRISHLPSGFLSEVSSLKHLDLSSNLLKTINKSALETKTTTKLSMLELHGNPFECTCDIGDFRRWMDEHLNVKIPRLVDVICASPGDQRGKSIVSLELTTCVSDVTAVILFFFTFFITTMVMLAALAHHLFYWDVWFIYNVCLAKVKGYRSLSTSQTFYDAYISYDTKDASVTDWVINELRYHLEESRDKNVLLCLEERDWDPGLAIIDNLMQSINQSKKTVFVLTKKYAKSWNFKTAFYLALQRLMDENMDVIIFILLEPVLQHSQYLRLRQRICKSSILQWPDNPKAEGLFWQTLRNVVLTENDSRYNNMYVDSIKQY

[3] = biological target: T1, Toll-like receptor 7 (Homo sapiens); assay: Inhibition of human TLR7 expressed in HEK293 cells co-expressing secreted alkaline phosphatase assessed as NF-kappaB/AP-1 promoter activity by measuring increase in secreted alkaline phosphatase level at higher concentration by spectrophotometric method; format: cell-based
[4] = biological target: T2, Toll-like receptor 8 (Homo sapiens); assay: Inhibition of human TLR8 expressed in HEK293 cells co-expressing secreted alkaline phosphatase assessed as NF-kappaB/AP-1 promoter activity by measuring increase in secreted alkaline phosphatase level at higher concentration by spectrophotometric method; format: cell-based
[5] = test system: HEK293; assay: Cytotoxicity against HEK293 cells expressing human TLR7 or TLR8 at 10^-4M; format: cell-based; details: hek293, 100 µM
[6] = biological target: T2, Toll-like receptor 8 (Homo sapiens); assay: Agonist activity at TLR8 in human […] conventional dendritic cells assessed as upregulation of CD80 expression after 16 hrs by efluor 780 dye based flow cytometry
In short: (§2)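 Human PBMCs were incubated with serial compound dilutions at 37 °C for 16 h, with DMSO controls. Cells were stained with eFluor780 viability dye, then lineage and DC antibodies plus CD80 PE, and fixed. 250,000 gated events were acquired. pDCs were gated as Live Lin⁻ CD123⁺ CD303⁺ CD304⁺ HLA-DR⁺. cDCs were gated as Lin⁻ CD1c⁺ CD141⁻ CD11c⁺ HLA-DR⁺ or Lin⁻ CD141⁺ CD1c⁻ HLA-DR⁺. Median fluorescence intensity was quantified.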

[7] = biological target: T2, Toll-like receptor 8 (Homo sapiens); assay: Agonist activity at TLR8 in human CD141 positive conventional dendritic cells assessed as upregulation of CD80 expression after 16 hrs by efluor 780 dye based flow cytometry; in short: as §2
[8] = biological target: T1, Toll-like receptor 7 (Homo sapiens); assay: Agonist activity at TLR7 in human plasmacytoid dendritic cells assessed as upregulation of CD80 expression after 16 hrs by efluor 780 dye based flow cytometry; in short: as §2
[9] = biological target: T1, Toll-like receptor 7 (Homo sapiens); assay: Agonist activity at human TLR7 expressed in HEK293 cells co-expressing secreted alkaline phosphatase assessed as induction of NF-kappaB/AP-1 promoter activity by measuring increase in secreted alkaline phosphatase level at 100 uM by spectrophotometric method; format: cell-based
[10] = biological target: Toll-like receptor 2 (Homo sapiens) (UniProt O60603); assay: Activity at human TLR2 expressed in HEK293 cells co-expressing secreted alkaline phosphatase assessed as induction of NF-kappaB/AP-1 promoter activity by measuring increase in secreted alkaline phosphatase level by spectrophotometric method; format: cell-based; in short: as §1
[11] = biological target: Toll-like receptor 3 (Homo sapiens) (UniProt O15455); assay: Activity at human TLR3 expressed in HEK293 cells co-expressing secreted alkaline phosphatase assessed as induction of NF-kappaB/AP-1 promoter activity by measuring increase in secreted alkaline phosphatase level by spectrophotometric method; format: cell-based; in short: as §1
[12] = biological target: Toll-like receptor 4 (Homo sapiens) (UniProt O00206); assay: Activity at human TLR4 expressed in HEK293 cells co-expressing secreted alkaline phosphatase assessed as induction of NF-kappaB/AP-1 promoter activity by measuring increase in secreted alkaline phosphatase level by spectrophotometric method; format: cell-based; in short: as §1
[13] = biological target: Toll-like receptor 5 (Homo sapiens) (UniProt O60602); assay: Activity at human TLR5 expressed in HEK293 cells co-expressing secreted alkaline phosphatase assessed as induction of NF-kappaB/AP-1 promoter activity by measuring increase in secreted alkaline phosphatase level by spectrophotometric method; format: cell-based; in short: as §1
[14] = biological target: T3, Toll-like receptor 9 (Homo sapiens) (UniProt Q9NR96); assay: Activity at human TLR9 expressed in HEK293 cells co-expressing secreted alkaline phosphatase assessed as induction of NF-kappaB/AP-1 promoter activity by measuring increase in secreted alkaline phosphatase level by spectrophotometric method; format: cell-based; in short: as §1
T3 sequence (whole entry): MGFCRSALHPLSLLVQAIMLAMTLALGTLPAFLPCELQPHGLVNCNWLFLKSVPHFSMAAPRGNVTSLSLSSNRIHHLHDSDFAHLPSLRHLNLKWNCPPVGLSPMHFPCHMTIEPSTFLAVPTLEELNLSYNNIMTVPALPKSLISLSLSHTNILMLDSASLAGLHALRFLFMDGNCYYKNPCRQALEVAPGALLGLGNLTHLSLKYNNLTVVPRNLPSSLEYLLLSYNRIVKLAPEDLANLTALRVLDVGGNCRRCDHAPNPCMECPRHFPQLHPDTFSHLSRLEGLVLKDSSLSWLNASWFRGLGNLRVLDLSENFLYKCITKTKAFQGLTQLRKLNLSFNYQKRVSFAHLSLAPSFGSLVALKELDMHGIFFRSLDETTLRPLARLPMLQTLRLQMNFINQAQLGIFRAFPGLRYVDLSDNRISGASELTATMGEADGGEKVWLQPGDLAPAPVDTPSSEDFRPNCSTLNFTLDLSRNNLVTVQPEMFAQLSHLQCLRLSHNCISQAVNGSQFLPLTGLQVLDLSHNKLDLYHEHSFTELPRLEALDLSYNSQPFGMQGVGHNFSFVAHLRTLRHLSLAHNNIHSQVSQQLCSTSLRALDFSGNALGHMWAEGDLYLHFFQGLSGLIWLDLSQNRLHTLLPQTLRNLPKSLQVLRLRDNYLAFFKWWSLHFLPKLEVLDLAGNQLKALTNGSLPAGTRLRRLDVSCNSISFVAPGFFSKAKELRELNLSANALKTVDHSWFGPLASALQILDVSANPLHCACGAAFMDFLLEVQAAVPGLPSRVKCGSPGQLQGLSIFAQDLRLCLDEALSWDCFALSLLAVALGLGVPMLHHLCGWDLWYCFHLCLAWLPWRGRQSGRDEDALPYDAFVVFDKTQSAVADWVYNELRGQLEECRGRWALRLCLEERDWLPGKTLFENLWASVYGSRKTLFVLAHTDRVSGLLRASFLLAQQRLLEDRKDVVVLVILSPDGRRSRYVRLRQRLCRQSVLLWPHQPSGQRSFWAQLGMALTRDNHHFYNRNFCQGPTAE

Chain of Toll-like receptor 2 (Homo sapiens) (O60603 whole entry): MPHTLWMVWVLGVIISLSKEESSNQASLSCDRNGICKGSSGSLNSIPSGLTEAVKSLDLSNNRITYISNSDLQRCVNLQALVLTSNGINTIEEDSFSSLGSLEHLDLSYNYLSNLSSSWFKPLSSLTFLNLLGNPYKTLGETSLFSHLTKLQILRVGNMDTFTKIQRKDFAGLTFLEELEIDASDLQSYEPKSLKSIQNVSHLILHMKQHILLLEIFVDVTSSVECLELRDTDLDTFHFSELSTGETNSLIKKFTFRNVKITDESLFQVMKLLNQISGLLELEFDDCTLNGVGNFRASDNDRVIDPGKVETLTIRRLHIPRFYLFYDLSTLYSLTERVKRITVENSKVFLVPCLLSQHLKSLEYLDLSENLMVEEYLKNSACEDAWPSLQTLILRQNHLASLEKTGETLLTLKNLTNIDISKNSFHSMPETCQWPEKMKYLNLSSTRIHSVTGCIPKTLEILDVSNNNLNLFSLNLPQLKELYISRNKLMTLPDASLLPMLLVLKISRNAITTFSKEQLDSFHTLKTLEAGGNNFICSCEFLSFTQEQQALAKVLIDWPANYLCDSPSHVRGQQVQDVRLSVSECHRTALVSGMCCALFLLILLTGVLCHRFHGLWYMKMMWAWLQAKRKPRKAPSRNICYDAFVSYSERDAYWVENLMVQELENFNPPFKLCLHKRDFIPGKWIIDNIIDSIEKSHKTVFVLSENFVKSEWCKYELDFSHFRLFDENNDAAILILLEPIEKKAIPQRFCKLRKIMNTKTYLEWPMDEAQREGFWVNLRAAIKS
Chain of Toll-like receptor 3 (Homo sapiens) (O15455 whole entry): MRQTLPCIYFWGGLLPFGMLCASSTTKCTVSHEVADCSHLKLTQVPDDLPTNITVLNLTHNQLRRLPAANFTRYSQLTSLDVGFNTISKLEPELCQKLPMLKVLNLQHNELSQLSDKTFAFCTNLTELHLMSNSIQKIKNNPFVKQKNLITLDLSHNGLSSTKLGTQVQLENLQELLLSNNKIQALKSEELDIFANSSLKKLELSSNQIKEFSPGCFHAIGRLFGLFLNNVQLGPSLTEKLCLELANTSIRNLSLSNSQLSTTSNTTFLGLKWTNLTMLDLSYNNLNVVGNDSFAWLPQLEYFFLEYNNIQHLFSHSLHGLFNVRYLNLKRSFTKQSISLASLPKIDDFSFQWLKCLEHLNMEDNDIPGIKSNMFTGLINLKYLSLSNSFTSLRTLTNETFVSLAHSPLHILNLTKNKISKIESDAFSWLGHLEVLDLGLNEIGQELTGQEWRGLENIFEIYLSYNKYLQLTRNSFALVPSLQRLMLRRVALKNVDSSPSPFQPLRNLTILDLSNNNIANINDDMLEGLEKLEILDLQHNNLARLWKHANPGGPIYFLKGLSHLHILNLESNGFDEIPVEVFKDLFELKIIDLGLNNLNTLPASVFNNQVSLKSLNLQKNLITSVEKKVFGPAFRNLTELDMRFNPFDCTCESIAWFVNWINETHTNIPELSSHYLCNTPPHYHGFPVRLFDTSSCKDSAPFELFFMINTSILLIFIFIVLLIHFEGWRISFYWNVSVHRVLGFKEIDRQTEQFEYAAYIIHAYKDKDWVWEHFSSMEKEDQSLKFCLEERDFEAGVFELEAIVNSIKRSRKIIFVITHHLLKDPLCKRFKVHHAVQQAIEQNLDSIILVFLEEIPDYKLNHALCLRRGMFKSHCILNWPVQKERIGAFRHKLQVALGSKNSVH
Chain of Toll-like receptor 5 (Homo sapiens) (O60602 whole entry): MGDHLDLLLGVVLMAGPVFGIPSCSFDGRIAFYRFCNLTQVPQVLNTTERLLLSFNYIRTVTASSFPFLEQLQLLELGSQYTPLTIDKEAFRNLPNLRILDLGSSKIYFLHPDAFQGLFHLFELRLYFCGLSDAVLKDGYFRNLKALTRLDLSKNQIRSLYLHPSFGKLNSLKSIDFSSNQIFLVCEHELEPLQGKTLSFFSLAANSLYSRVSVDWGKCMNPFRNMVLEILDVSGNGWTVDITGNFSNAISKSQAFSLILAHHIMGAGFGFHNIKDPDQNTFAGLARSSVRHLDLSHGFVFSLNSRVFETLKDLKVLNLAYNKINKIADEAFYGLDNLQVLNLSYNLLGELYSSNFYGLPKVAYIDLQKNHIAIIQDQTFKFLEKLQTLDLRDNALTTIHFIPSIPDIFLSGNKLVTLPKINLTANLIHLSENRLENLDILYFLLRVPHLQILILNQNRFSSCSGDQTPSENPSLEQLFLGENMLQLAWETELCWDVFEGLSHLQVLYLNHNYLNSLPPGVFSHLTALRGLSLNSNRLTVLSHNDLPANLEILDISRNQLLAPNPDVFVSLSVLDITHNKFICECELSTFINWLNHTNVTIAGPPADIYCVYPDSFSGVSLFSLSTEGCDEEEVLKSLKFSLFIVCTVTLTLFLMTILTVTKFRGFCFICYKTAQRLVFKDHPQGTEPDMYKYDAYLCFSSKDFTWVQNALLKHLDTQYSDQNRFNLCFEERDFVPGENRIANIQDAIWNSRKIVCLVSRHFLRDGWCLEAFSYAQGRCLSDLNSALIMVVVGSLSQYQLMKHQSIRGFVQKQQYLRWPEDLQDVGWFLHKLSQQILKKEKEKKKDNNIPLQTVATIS
Chain of Toll-like receptor 4 (Homo sapiens) (O00206 whole entry): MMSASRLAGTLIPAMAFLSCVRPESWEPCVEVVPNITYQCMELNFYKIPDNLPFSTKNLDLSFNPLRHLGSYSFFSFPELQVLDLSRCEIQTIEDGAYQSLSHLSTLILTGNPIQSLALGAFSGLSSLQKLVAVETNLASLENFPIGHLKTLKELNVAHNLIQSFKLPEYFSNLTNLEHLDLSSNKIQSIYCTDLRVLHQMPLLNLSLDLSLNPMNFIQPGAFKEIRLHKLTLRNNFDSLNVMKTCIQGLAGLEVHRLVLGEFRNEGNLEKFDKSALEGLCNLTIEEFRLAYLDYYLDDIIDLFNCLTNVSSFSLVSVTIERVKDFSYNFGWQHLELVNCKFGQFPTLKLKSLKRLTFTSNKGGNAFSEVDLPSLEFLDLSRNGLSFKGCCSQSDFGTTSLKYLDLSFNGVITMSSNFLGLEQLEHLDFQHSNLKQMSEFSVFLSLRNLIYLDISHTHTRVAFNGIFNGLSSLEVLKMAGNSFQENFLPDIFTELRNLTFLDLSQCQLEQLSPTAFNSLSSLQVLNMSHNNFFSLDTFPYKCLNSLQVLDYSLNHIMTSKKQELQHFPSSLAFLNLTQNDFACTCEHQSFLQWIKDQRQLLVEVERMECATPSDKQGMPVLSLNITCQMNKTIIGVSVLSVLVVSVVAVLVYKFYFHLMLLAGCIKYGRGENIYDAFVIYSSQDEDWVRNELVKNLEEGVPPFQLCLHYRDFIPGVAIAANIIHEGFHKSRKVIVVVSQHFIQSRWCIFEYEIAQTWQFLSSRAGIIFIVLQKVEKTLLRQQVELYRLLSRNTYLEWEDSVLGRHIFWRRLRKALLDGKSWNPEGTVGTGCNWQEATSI

Compound | Activity [1] | Activity [2] | inhibition [3] | inhibition [4] | Activity [5] | Activity [6] | Activity [7] | Activity [8] | Activity [9] | Activity [10] | Activity [11] | Activity [12] | Activity [13] | Activity [14]
CCCCc1nc2c(N)nc3ccccc3c2n1Cc1ccc(CN)cc1 | Active | Active | Active | Active | Non-Toxic | Active | Active | Active | – | – | – | – | – | –
CCCCNc1nc(N)nc(C)c1Cc1ccccc1 | – | – | – | – | – | – | – | – | inactive | inactive | inactive | inactive | inactive | inactive
